Results collected from several papers.
Lines come from different studies, so protocols differ.
Target: Serine/threonine-protein kinase Chk1 (CHEK1, Homo sapiens, UniProt O14757)
Sequence (O14757 1-476, as in one of the studies): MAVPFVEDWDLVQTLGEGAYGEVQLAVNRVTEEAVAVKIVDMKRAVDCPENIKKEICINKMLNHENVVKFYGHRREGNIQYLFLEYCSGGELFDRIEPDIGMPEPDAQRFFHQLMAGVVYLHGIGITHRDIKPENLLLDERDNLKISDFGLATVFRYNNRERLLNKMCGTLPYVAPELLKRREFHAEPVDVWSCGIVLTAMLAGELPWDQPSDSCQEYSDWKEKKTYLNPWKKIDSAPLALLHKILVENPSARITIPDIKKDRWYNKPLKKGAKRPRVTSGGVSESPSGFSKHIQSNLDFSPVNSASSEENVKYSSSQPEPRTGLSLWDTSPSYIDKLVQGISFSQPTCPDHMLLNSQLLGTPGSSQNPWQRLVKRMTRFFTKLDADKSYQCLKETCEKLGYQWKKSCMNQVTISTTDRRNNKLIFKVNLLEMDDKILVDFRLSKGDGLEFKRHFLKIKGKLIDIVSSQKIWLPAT

The remaining activity of `COc1cc(Nc2cnc(C#N)c(O[C@H](C)CN(C)C)n2)ncc1-c1cnn(C)c1` is reported as 6% (enzyme activity; inhibitor; radiometric; 10 µM).
For `CO[C@@H](C)c1c(Nc2ccc([C@@H](N(C)C(=O)C3CCS(=O)(=O)CC3)C(F)(F)F)cc2)cnc2cc(Cl)nn12`, the remaining binding was 95% (cell-free assay; competition with immobilised ligand; 1 µM).
For `C[C@@H]1CCN(C(=O)CC#N)C[C@@H]1N(C)c1ncnc2[nH]ccc12`, the remaining signal was 94.1% (cell-free assay; inhibitor; 0.5 µM).
With `C[C@@H](c1cccc(C#N)c1)n1cc(Cl)cc(C(N)=O)c1=N` the remaining binding was 100% (cell-free assay; competition with immobilised ligand; 1 µM).
For `Nc1ncnc2occ(-c3ccc(NC(=O)Nc4cc(C(F)(F)F)ccc4F)cc3)c12`, the remaining signal was 100% (cell-free assay; inhibitor; 20 µM).
With `O=C(Nc1cnn(-c2csc(C(=O)NC3COC3)c2)c1)Nc1ccccc1Cl` the remaining activity was 98.7% (enzyme activity; inhibitor; 5 µM).
`O=C1Nc2ccc(Cl)cc2C1=Cc1cc(Cl)c(O)c(Cl)c1` has a remaining signal of 86.4% (cell-free assay; 0.5 µM).
For `Nc1c(C(=O)NCc2ccc(C(=O)NCCCC3CCCCC3)cc2)cnn1-c1ccccc1`, the remaining binding was 100% (cell-free assay; competition with immobilised ligand; 0.1 µM).
With `N#CCCc1ccc2c(c1)-c1[nH]c3ccc([N+](=O)[O-])cc3c1CC(=O)N2` the remaining signal was 45.1% (cell-free assay; 0.5 µM).
With `Cc1ccc(NC(=O)c2ccc(C)c(C(F)(F)F)c2)cc1C#Cc1nn(C2CCC(O)CC2)c2ncnc(N)c12` (stereo not drawn) the remaining signal was 114% (cell-free assay; 10 µM).
With `CC(C)(O)[C@H]1CC[C@H](Nc2ccc3ncc(-c4cccc(C(F)(F)F)c4)n3n2)CC1` the remaining activity was 94.2% (enzyme activity; inhibitor; 1 µM).
`C[S+]([O-])c1ccc(-c2nc(-c3ccncc3)c(-c3ccc(F)cc3)[nH]2)cc1` (stereo not drawn) gave a remaining signal of 97.3% (cell-free assay; 0.5 µM).
For `CS(=O)(=O)NCC[C@H](NC(=O)c1cncc2c1cnn2-c1ccc(F)cc1)c1ccnc(S(C)(=O)=O)c1`, the remaining binding was 97% (cell-free assay; competition with immobilised ligand; 1 µM).
With `CC(C)(C)c1nc(-c2cccc(NS(=O)(=O)c3c(F)cccc3F)c2F)c(-c2ccnc(N)n2)s1` the remaining activity was 100% (enzyme activity; inhibitor; radiometric; 1 µM).
For `FC(F)c1nc2ccccc2n1-c1nc(N2CCOCC2)nc(N2CCOCC2)n1`, the remaining activity was 90% (enzyme activity; inhibitor; 10 µM).
The remaining binding of `N#CC1(c2ccccn2)CCN(Cc2cc(C(=O)N3CCCC3)c(=O)n3ccccc23)CC1` is reported as 90% (cell-free assay; competition with immobilised ligand; 1 µM).
For `COc1cc(/C=C/C(=O)CC(=O)/C=C/c2ccc(O)c(OC)c2)ccc1O`, the activity vs control was 57% (enzyme activity; inhibitor; 1 µM).
With `CN(C)CC#Cc1ccc(OCCCc2sc(N3CCc4cccc(C(=O)Nc5nc6ccccc6s5)c4C3)nc2C(=O)O)c(F)c1` the remaining binding was 89% (cell-free assay; competition with immobilised ligand; 1 µM).
`Cc1ccc(C(=O)Nc2ccc(CN3CCN(C)CC3)c(C(F)(F)F)c2)cc1C#Cc1cnc2cccnn12` has a remaining activity of 96% (enzyme activity; inhibitor; 23.5 nM).
With `Cc1ccc(C(=O)NCc2ccsc2)cc1C#Cc1cn(C(C)C)c2ncnc(N)c12` the activity vs control was 87% (enzyme activity; inhibitor; 1 µM).
`COc1cc(Cl)c(C(=O)N[C@@H](CN[C@H]2CC[C@@H](N)CC2)Cc2ccc(C#N)cc2)cc1-c1ccc(CN[C@H](C)c2ccc(C)cc2)o1` gave a remaining activity of 100% (enzyme activity; inhibitor; 1 µM).
For `Cc1ccc(NC(=O)c2ccc(CN3CCN(C)CC3)cc2)cc1Nc1nc(-c2cccnc2)cs1`, the remaining signal was 110% (cell-free assay; 0.5 µM).
`Cc1nccc(COC(=O)N2C[C@@H]3[C@@H](CNC(=O)c4ccc5[nH]nnc5c4)[C@@H]3C2)n1` has a remaining binding of 100% (cell-free assay; competition with immobilised ligand; 1 µM).
`CC(C)(C)C(=O)c1sc(NC2CCCCC2)nc1N` has a remaining activity of 80% (enzyme activity; inhibitor; 10 µM).
